STAT3 blocker: reduces IL-6 driven STAT3 reporter signal; U3A cells, IL-6 STAT3-luciferase reporter, luminescence; host cell line lacks STAT1; inhibition, % at 5.5 µM; hit rate 0.89% among 190,000;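 active = inhibition above the mean inhibition across all screened compounds plus 3 SD, cut at about 44% in these data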;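 also: 0% = DMSO only wells and 100% = 100 µM nifuroxazide control wells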
STAT3 activator: increases IL-6 driven STAT3 reporter signal; U3A cells, IL-6 STAT3-luciferase reporter, luminescence; 100% = signal with IL-6 EC80 alone; activation (% of control), % at 5.6 µM; hit rate 0.91% among 190,000; AID 871;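 active = activation above the screen-wide mean of compound activation plus 3 SD, cut at about 130% in these data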;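 also: 0% = background luminescence of wells with medium and substrate only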
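Assay system – human STAT1-deficient U3A cells with stable STAT3-luciferase reporter · Also added – IL-6 (33 ng/mL) · Schedule – compound 1 h, then IL-6 6 h at 37 °C · Technique – reporter luminescence signal · Evaluation – % activation versus median of IL-6-stimulated wells · Benchmarks – IL-6-only wells as 100% reference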
APP 5'UTR act: APP 5'UTR luciferase reporter activation | SH-SY5Y APP 5'UTR luciferase reporter, luminescence; zero percent = DMSO vehicle wells | AID 1276 | activation, % at 2 µM | hit rate 1% among 190,000;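 active = activation above a set limit, based on mean plus 3 SD of controls, cut at about 140% in these data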
NF-kB expr up: compounds increasing NF-kB expression in human neuronal cells. fold change at 12.5 µM. hit rate 1.6% among 190,000. AID 1239. NF-kB reporter expression; active compounds read high; in the data active = fold change above about 3.3
STAT1 blocker: STAT1 signaling inhibition. AID 920. NIH 3T3 STAT1-luciferase reporter, IFN-gamma, luminescence. hit rate 0.35% among 200,000. inhibition, % at 5.5 µM;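 active = inhibition above a set limit, the mean inhibition across all tested compounds plus 3 SD, cut at about 34% in these data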;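 also: 0% = IFN-gamma with DMSO and 100% = IFN-gamma with 300 µM nifuroxazide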
STAT1 act: STAT1 signaling activation. activation (% of control), % at 5.5 µM. NIH 3T3 STAT1-luciferase reporter, IFN-gamma, luminescence; 100% = IFN-gamma alone, no compound. hit rate 2.6% among 200,000;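 active = activation above the screen-wide mean activation plus 3 SD, cut at about 130% in these data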;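 also: raw ratio to IFN-gamma control signal so 100% means no change and 0% no light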
STAT1 act conf: STAT1 activation, confirmation assay. hit rate 97% among 1,200. AID 1262. shares compounds with STAT1 act. activation (% of control), % at 5.7 µM. NIH 3T3 STAT1-luciferase reporter, IFN-gamma potentiation, luminescence; 100% = IFN-gamma EC80 alone, no compound;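 active = activation above a set limit carried over from the earlier primary STAT1 screen, cut at about 140% in these data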;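 also: simple ratio to median IFN-gamma plus DMSO wells so 0% means no light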
NFkB act STAT1ct: counter-screen for STAT1 activators: NF-kappaB activation. shares compounds with STAT1 act. HEK293T NF-kB luciferase reporter, TNF-alpha stimulated, luminescence; 100% = TNF-alpha with vehicle only. activation (% of control), % at 5.7 µM. hit rate 43% among 1,200. AID 1306;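 active = activation above the mean of solvent-only control wells plus 3 SD, set per campaign, cut at about 130% in these data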;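 also: TNF-alpha given at a submaximal dose yielding about 80% of full reporter signal; values are well signal over median control so 100% means no change and 0% no light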
STAT3 act 2: activates human STAT3, counter-screen to STAT1 activators. AID 1316. shares compounds with STAT1 act. U3A cells STAT3-luciferase reporter, IL-6, luminescence; cells lack STAT1; 100 = IL-6 alone, no compound effect. hit rate 46% among 1,200. activation (% of control), % at 5.7 µM;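 active = activation above the solvent-only control well mean plus 3 SD, set per plate batch, cut at about 110% in these data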;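 also: 0% = no luminescence and 100% = median IL-6 plus DMSO wells; higher means more STAT3 reporter activation so hits are non-selective activators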
* = called active by the depositor; x = no result shown. The list is not random: actives were taken first. Their share in the collection is about 5.1%.

SMILES | STAT3 blocker | STAT3 activator | APP 5'UTR act | NF-kB expr up | STAT1 blocker | STAT1 act | STAT1 act conf | NFkB act STAT1ct | STAT3 act 2
O=C1c2ccccc2C(=O)N1CCc1c[nH]c2ccccc12 | 9.4 | 97.9 | 100.7 | 4.63* | -65.3 | 158.3* | 177.4* | 128.6 | 98.5
N=c1oc2cc(O)ccc2cc1C(=O)Nc1nc2ccccc2s1 | -38.9 | 127.5 | 178.5* | 1.63 | -74.7 | 168.0* | 194.5* | 111.8 | 151.6*
Cc1cccc(NC(=O)Nc2cccc(C)n2)n1 | 14.7 | 91.0 | 18.0 | 1.46 | -12.3 | 111.3 | x | x | x
Cc1ccc(C(=O)C2CCN(CC(=O)N3CCN(c4ccc(F)cc4)CC3)CC2)cc1 | 2.5 | 99.6 | 7.3 | 0.75 | -0.7 | 99.2 | x | x | x
O=C(O)CCn1cc(/C=N/O)c(-c2cccc([N+](=O)[O-])c2)n1 | -1.6 | 101.1 | 0.4 | 0.87 | -19.2 | 118.0 | x | x | x
COc1ccc2c(c1)CC/C2=N\OC(=O)c1ccccc1C | 12.7 | 91.1 | 152.6* | 5.9* | -66.2 | 159.3* | 181.5* | 134.4* | 97.9
Cc1ccnc(NC(=O)CCC(=O)N(CC(=O)NC(C)(C)C)c2ccc(F)c(Cl)c2)c1 | 10.8 | 94.4 | -11.1 | 0.8 | 7.2 | 91.9 | x | x | x
Cc1c(C(=O)Nc2cccc([N+](=O)[O-])c2)csc1-c1ccccc1 | -7.8 | 115.7 | 194.4* | 3.84* | -72.5 | 165.2* | 237.7* | 127.5 | 139.4*
Cc1ccccc1CSc1nnc(C)n1N | -6.4 | 107.5 | -14.8 | 1.44 | -0.9 | 100.9 | x | x | x
COc1ncccc1-c1nnn(-c2ccc(Cl)c(Cl)c2)n1 | x | x | 105.7 | 3.97* | -60.7 | 158.3* | 163.9* | 131.7 | 101.2
CC(C)c1ccc(/C=N/NC(=O)c2cccc(Cl)c2)cc1 | -4.0 | 107.8 | 70.5 | 5.72* | -95.1 | 184.1* | 220.2* | 137.2* | 126.4*
CCN1C/C(=C/c2ccc(OC)c(O)c2)C(=O)/C(=C/c2ccc(OC)c(O)c2)C1 | 4.4 | 99.6 | -87.9 | 0.24 | -253.6 | 335.2* | 108.7 | 137.8* | 96.6
CC(=O)Nc1nc(C)c(-c2csc(Nc3ccccn3)n2)s1 | -7.2 | 111.6 | 101.5 | 1.67 | -97.5 | 191.0* | 221.1* | 142.3* | 120.5*
Cc1occc1C(=O)N/N=C/c1ccccn1 | -2.3 | 104.0 | -1.8 | 1.42 | -24.0 | 120.2 | x | x | x
CC(=O)c1cccc(NC(=S)NC(=O)c2ccc(Cl)cc2)c1 | -6.7 | 107.9 | 10.3 | 2.54 | -69.6 | 162.2* | 172.6* | 117.8 | 108.3
Cc1nc2oc3ccc(F)cc3c(=O)c2cc1C(=O)NC(C)(C)C | 15.3 | 91.9 | 25.1 | 1.81 | -13.7 | 110.4 | x | x | x
CNC(=O)c1c(Br)cnn1-c1ccc(C)cc1 | 7.7 | 97.1 | 129.6 | 2.9 | -59.8 | 152.2* | 179.9* | 131.1 | 115.7*
CC(=O)c1ccc(OCc2ccc(Oc3c(Cl)cccc3[N+](=O)[O-])cc2)cc1 | 4.3 | 95.8 | 32.1 | 1.04 | -1.7 | 101.5 | x | x | x
Cc1ccc(C=Nc2ccc(N(C)C)cc2)o1 | 6.0 | 98.9 | 153.1* | 0.85 | -70.3 | 163.9* | 148.9* | 131.9 | 113.4*
C=CCOC(=O)C1=C[C@H](C2CCCCC2)[C@@H](CCCO)[C@H](OCC)O1 | x | x | 2.6 | 0.76 | 4.5 | 97.2 | x | x | x
O=C1/C(=C/Nc2cccc([N+](=O)[O-])c2)CCc2ccccc21 | -0.4 | 100.3 | 139.8* | 4.52* | -77.0 | 168.6* | 211.9* | 133.8* | 108.0
O=C(Nc1ccn(Cc2ccc(Cl)cc2)n1)c1ccccc1 | -6.6 | 109.7 | 46.5 | 2.53 | -60.0 | 151.4* | 151.8* | 122.0 | 111.6*
COC(=O)c1ccc(CN2CCCC(CCC(=O)NCc3ccc(C)o3)C2)cc1 (stereo not drawn) | 3.1 | 100.3 | 6.5 | 1.03 | 8.1 | 90.6 | x | x | x
O=C(c1ccccc1)N1N=C(c2ccccc2)CC1c1ccccc1[N+](=O)[O-] (stereo not drawn) | -8.5 | 107.6 | -16.8 | 0.97 | 9.0 | 92.0 | x | x | x
Cc1cc(C)nc(NC(=O)CSc2nc3ccccc3s2)n1 | -12.0 | 116.9 | 47.9 | 3.07 | -20.2 | 118.7 | x | x | x
SMILES | STAT3 blocker | STAT3 activator | APP 5'UTR act | NF-kB expr up | STAT1 blocker | STAT1 act | STAT1 act conf | NFkB act STAT1ct | STAT3 act 2
C/C(=N\NC(=O)c1nn(C)c(C)c1Br)c1ccc(NC(=O)c2ccccc2F)cc1 | 26.4 | 79.9 | 112.5 | 1.3 | -62.3 | 156.2* | 123.3 | 118.1 | 89.1
Clc1ccc(-c2cn3c(n2)SCC3)cc1 | 32.8 | 77.0 | 153.1* | 4.76* | -66.4 | 158.4* | 182.7* | 137.1* | 122.2*
c1coc(-c2ccnc3ncnn23)c1 | 9.2 | 94.0 | -1.7 | 1.26 | -0.1 | 100.6 | x | x | x
CNC(=S)Nc1cccc(C(C)=O)c1 | 3.2 | 101.3 | -4.4 | 1.07 | -8.2 | 104.8 | x | x | x
COC(C(=O)Nc1cccc([N+](=O)[O-])c1)c1ccccc1 (stereo not drawn) | 6.5 | 100.5 | 9.9 | 1.24 | 7.3 | 92.5 | x | x | x
Cc1cc(Nc2cccc(F)c2)n2c(n1)nc1ccccc12 | 17.8 | 91.7 | 10.5 | 1.14 | -0.5 | 102.7 | x | x | x
Fc1ccccc1CSc1nnc(-c2cccnc2)o1 | 7.5 | 100.8 | 71.7 | 3.45* | -64.5 | 161.0* | 147.1* | 118.8 | 110.1
Cc1cc(C)n(-c2nnc(NC34CC5CC(CC(C5)C3)C4)nn2)n1 | -25.0 | 123.6 | 133.6 | 2.54 | -70.1 | 161.6* | 181.8* | 144.7* | 159.1*
CC(C)(C)c1ccc(OCc2nc(-c3ccccn3)no2)c(Br)c1 | -6.1 | 108.5 | 164.4* | 3.73* | -62.8 | 158.0* | 218.7* | 142.9* | 130.8*
Cc1ccc(CNc2ccc3c(c2)ncn3C(C)(C)C)cc1 | -2.1 | 110.1 | 164.6* | 2.92 | -76.0 | 167.1* | 198.4* | 134.8* | 128.2*
Cc1noc(C)c1CSCc1ccc(Cl)cc1 | 11.8 | 94.0 | 18.4 | 1.36 | -2.9 | 100.9 | x | x | x
O=C(CCS(=O)(=O)c1ccccc1)NC12CC3CC(CC(C3)C1)C2 | -15.6 | 112.9 | -3.2 | 2.76 | -58.2 | 151.3* | 183.8* | 133.4* | 127.8*
Cn1c(NNC(=O)C2CCCCC2)cc(=O)n(C)c1=O | 4.8 | 97.9 | 5.0 | 1.13 | -4.8 | 102.7 | x | x | x
COc1ccc(Cn2c(/C=C/c3ccccc3)nc3ccccc32)cc1 | -18.7 | 120.4 | x | 6.13* | -63.8 | 157.4* | 195.7* | 150.4* | 130.3*
O=C(Nc1cccnc1Cl)c1cc(-c2ccco2)on1 | -1.3 | 107.3 | 22.2 | 2.81 | -28.9 | 126.7 | x | x | x
c1ccc(-c2nc3c(ccc4ccccc43)[nH]2)nc1 | -33.1 | 130.6 | 111.0 | 3.72* | -71.7 | 172.9* | 186.7* | 119.5 | 129.6*
O=C(Nc1cccn2ncnc12)c1ccc(Cl)cc1Cl | 21.6 | 83.1 | -4.1 | 1 | 9.7 | 91.2 | x | x | x

Bioassay records (PubChem)
